Test results published in ChEMBL document CHEMBL1123030, “N-(Aminoalkyl)imide antineoplastic agents. Synthesis and biological activity” (J Med Chem, 1985).
Activity calls are given as the source filed them. The calls are words filed in the database; no cut-off is given here.

How the values were obtained:
L1210 [1] = test: Compound was tested for cytotoxic activity against L1210 leukemia in vitro; IA means inactive; format: functional, cell-based; settings: Mus musculus
P388 [2] = test: Inhibitory activity in vivo against P388 leukemia cells in mice at a dose of 50 mg/kg upon intraperitoneal administration; format: functional, Mus musculus
How it was run: (§1)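 Tumor source was ascites fluid implanted into BDF₁ mice. Tumor inoculation and drug dosing were both intraperitoneal, given once daily for 5 days (q1d × 5). Screening and data interpretation followed the general NCI protocol.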

P388 [3] = test: Inhibitory activity in vivo against P388 leukemia cells in mice at a dose of 100 mg/kg upon intraperitoneal administration; format: functional, Mus musculus; how it was run: as §1
Mus musculus [4] = test: Compound was evaluated for inhibitory activity in vivo against P388 leukemia cells in mice at a dose of 0.39 mg/kg upon intraperitoneal administration; format: functional; how it was run: as §1
[5] = Cytotoxic activity against human colon adenocarcinoma in vitro; format: functional
Mus musculus [6] = test: Compound was evaluated for inhibitory activity in vivo against P388 leukemia cells in mice at a dose of 1.56 mg/kg upon intraperitoneal administration; format: functional; how it was run: as §1
L1210 [7] = test: Cytotoxic activity against L1210 leukemia in vitro.; format: functional, Mus musculus
Mus musculus [8] = test: Compound was evaluated for inhibitory activity in vivo against P388 leukemia cells in mice at a dose of 3.12 mg/kg upon intraperitoneal administration; format: functional; how it was run: as §1
Mus musculus [9] = test: Compound was evaluated for inhibitory activity in vivo against P388 leukemia cells in mice at a dose of 0.78 mg/kg upon intraperitoneal administration; format: functional; how it was run: as §1
P388 [10] = test: Inhibitory activity in vivo against P388 leukemia cells in mice at a dose of 12.5 mg/kg upon intraperitoneal administration; format: functional, Mus musculus; how it was run: as §1
P388 [11] = test: Inhibitory activity in vivo against P388 leukemia cells in mice at a dose of 25 mg/kg upon intraperitoneal administration; format: functional, Mus musculus; how it was run: as §1
Mus musculus [12] = test: Compound was evaluated for inhibitory activity in vivo against P388 leukemia cells in mice at a dose of 3.13 mg/kg upon intraperitoneal administration; format: functional; how it was run: as §1
Mus musculus [13] = test: Compound was evaluated for inhibitory activity in vivo against P388 leukemia cells in mice at a dose of 6.25 mg/kg upon intraperitoneal administration; format: functional; how it was run: as §1
[14] = (§2) Compound was tested for cytotoxic activity against human colon adenocarcinoma in vitro; IA means Inactive
L1210 [15] = test: Compound was tested for cytotoxic activity against L1210 leukemia in vitro; IA means Inactive; format: functional, cell-based; settings: Mus musculus
L1210 [16] = test: Compound was tested for cytotoxic activity against L1210 leukemia in vitro.; IA means Inactive; format: functional, cell-based; settings: Mus musculus
Mus musculus [17] = test: Compound was evaluated for inhibitory activity in vivo against P388 leukemia cells in mice at a dose of 200 mg/kg upon intraperitoneal administration; format: functional; how it was run: as §1
Mus musculus [18] = test: Compound was evaluated for inhibitory activity in vivo against P388 leukemia cells in mice at a dose of 400 mg/kg upon intraperitoneal administration; format: functional; how it was run: as §1
Mus musculus [19] = test: Compound was evaluated for inhibitory activity in vivo against P388 leukemia cells in mice at a dose of 1.50 mg/kg upon intraperitoneal administration; format: functional; settings: dose 1.5 mg/kg; how it was run: as §1
Mus musculus [20] = test: Compound was evaluated for inhibitory activity in vivo against P388 leukemia cells in mice at a dose of 3.00 mg/kg upon intraperitoneal administration; format: functional; how it was run: as §1
Mus musculus [21] = test: Compound was evaluated for inhibitory activity in vivo against P388 leukemia cells in mice at a dose of 0.75 mg/kg upon intraperitoneal administration; format: functional; how it was run: as §1
Homo sapiens [22] = organism: Homo sapiens; test: Compound was tested for cytotoxic activity against human colon adenocarcinoma in vitro; IA means inactive; format: functional
Homo sapiens [23] = organism: Homo sapiens; test: as §2; format: functional
Mus musculus [24] = test: Compound was evaluated for inhibitory activity in vivo against P388 leukemia cells in mice at a dose of 120 mg/kg upon intraperitoneal administration; format: functional; how it was run: as §1
Mus musculus [25] = test: Compound was evaluated for inhibitory activity in vivo against P388 leukemia cells in mice at a dose of 60 mg/kg upon intraperitoneal administration; format: functional; how it was run: as §1
Mus musculus [26] = test: Compound was evaluated for inhibitory activity in vivo against P388 leukemia cells in mice at a dose of 30 mg/kg upon intraperitoneal administration; format: functional; how it was run: as §1
[27] = test system: L1210 leukemia (Mus musculus); test: Compound was evaluated for inhibitory activity against L1210 leukemia in mice at a dose of 50 mg/kg upon intraperitoneal administration
Mus musculus [28] = test: Compound was evaluated for inhibitory activity in vivo against P388 leukemia cells in mice at a dose of 15 mg/kg upon intraperitoneal administration; format: functional; how it was run: as §1
Mus musculus [29] = test: Compound was evaluated for inhibitory activity in vivo against P388 leukemia cells in mice at a dose of 3.75 mg/kg upon intraperitoneal administration; format: functional; how it was run: as §1
Mus musculus [30] = test: Compound was evaluated for inhibitory activity in vivo against P388 leukemia cells in mice at a dose of 7.5 mg/kg upon intraperitoneal administration; format: functional; how it was run: as §1
Mus musculus [31] = test: Compound was evaluated for inhibitory activity against B-16 melanoma in mice at a dose of 1.56 mg/kg upon intraperitoneal administration; format: functional
Mus musculus [32] = test: Compound was evaluated for inhibitory activity against B-16 melanoma in mice at a dose of 25 mg/kg upon intraperitoneal administration; format: functional
Mus musculus [33] = test: Compound was evaluated for inhibitory activity against B-16 melanoma in mice at a dose of 6.25 mg/kg upon intraperitoneal administration; format: functional
Mus musculus [34] = test: Compound was evaluated for inhibitory activity against B-16 melanoma in mice at a dose of 12.5 mg/kg upon intraperitoneal administration; format: functional
Mus musculus [35] = test: Compound was evaluated for inhibitory activity against B-16 melanoma in mice at a dose of 3.13 mg/kg upon intraperitoneal administration; format: functional
Homo sapiens [36] = organism: Homo sapiens; test: Compound was tested for cytotoxic activity against human colon adenocarcinoma in vitro; format: functional

Compound | T/C (P388 [2]) | T/C (P388 [3]) | Cytotoxic concentration [5] | Cytotoxic concentration (L1210 [7]) | T/C (P388 [10]) | T/C (P388 [11]) | further results
Cl.O=C1c2cccc3cc([N+](=O)[O-])cc(c23)C(=O)N1CCN1CCOCC1 | 105 | 183 |  |  |  |  | Cytotoxic concentration (L1210 [1]): inactive
Cl.O=C1c2cc([N+](=O)[O-])cc3cc([N+](=O)[O-])cc(c23)C(=O)N1CCN1CCCC1 |  |  | 172 nM | 82.9 nM |  |  | T/C (Mus musculus [4]): 117; T/C (Mus musculus [6]): 138; T/C (Mus musculus [8]): 136; T/C (Mus musculus [9]): 126
Cl.O=C1c2cc([N+](=O)[O-])cc3cc([N+](=O)[O-])cc(c23)C(=O)N1CCN1CCOCC1 | 147 |  | 722 nM | 1130 nM | 112 | 131 | 
Cl.O=C1c2cccc3cc([N+](=O)[O-])cc(c23)C(=O)N1CCN1CCCC1 |  |  |  | 159 nM | 163 |  | T/C (Mus musculus [12]): 135; T/C (Mus musculus [13]): 149
CN(C)CCN1C(=O)c2ccc(Cl)c3c(Cl)ccc(c23)C1=O |  |  |  | 699 nM |  | 107 | 
O=C1c2cc([N+](=O)[O-])cc3cc([N+](=O)[O-])cc(c23)C(=O)N1c1nncs1 | 127 | 137 |  |  | 91 | 119 | Cytotoxic concentration [14]: Not Active; Cytotoxic concentration (L1210 [15]): inactive
CN(C)CCN1C(=O)c2cccc3c(O)ccc(c23)C1=O.I |  | 107 |  |  |  |  | Cytotoxic concentration (L1210 [16]): inactive; T/C (Mus musculus [17]): 112; T/C (Mus musculus [18]): 120
CCNCCN1C(=O)c2cccc3cc([N+](=O)[O-])cc(c23)C1=O.Cl |  |  |  | 700 nM | 129 | 162 | T/C (Mus musculus [13]): 123
CN(C)CCN1C(=O)c2cc([N+](=O)[O-])cc3cc([N+](=O)[O-])cc(c23)C1=O.Cl |  |  | 41.3 nM | 36.1 nM |  |  | T/C (Mus musculus [19]): 167; T/C (Mus musculus [6]): 155; T/C (Mus musculus [20]): 169; T/C (Mus musculus [21]): 159; T/C (Mus musculus [8]): 167
CN(C)CCN1C(=O)c2cc(O)cc3cc(O)cc(c23)C1=O | 142 | 148 |  | 3540 nM | 122 | 130 | T/C (Mus musculus [17]): 149; Cytotoxic concentration (Homo sapiens [22]): inactive; T/C (Mus musculus [18]): 140
O=C1OCCN1CCN1C(=O)c2cc([N+](=O)[O-])cc3cc([N+](=O)[O-])cc(c23)C1=O |  |  |  | 2020 nM |  |  | Cytotoxic concentration (Homo sapiens [23]): inactive; T/C (Mus musculus [24]): 119; T/C (Mus musculus [25]): 109
Cl.Nc1cc2c3c(cc(N)cc3c1)C(=O)N(CCN1CCCCC1)C2=O |  |  | 1270 nM | 1390 nM | 119 |  | T/C (Mus musculus [26]): 142; T/C [27]: 145; T/C (Mus musculus [28]): 136; T/C (Mus musculus [25]): 191
CN(C)CCN1C(=O)c2cccc3c(Cl)ccc(c23)C1=O | 121 | 120 |  | 1010 nM |  | 105 | 
CN(C)CCN1C(=O)c2cc(N)cc3cc(N)cc(c23)C1=O.Cl.Cl.Cl |  |  | 677 nM | 337 nM |  |  | T/C (Mus musculus [29]): 125; T/C (Mus musculus [30]): 163; T/C (Mus musculus [28]): 163; T/C (Mus musculus [25]): 188
COc1ccc2c3c(cccc13)C(=O)N(CCN(C)C)C2=O | 109 | 117 |  |  |  |  | T/C (Mus musculus [17]): 133; Cytotoxic concentration (L1210 [1]): inactive
O=C1c2cccc3cc([N+](=O)[O-])cc(c23)C(=O)N1CCNCCO |  |  |  |  | 151 | 163 | T/C (Mus musculus [31]): 112; T/C (Mus musculus [32]): 216; T/C (Mus musculus [33]): 174; T/C (Mus musculus [34]): 219; T/C (Mus musculus [35]): 142; T/C (Mus musculus [13]): 137; Cytotoxic concentration (Homo sapiens [36]): 388 nM
